Experiment [1] addresses recombinant human S1PR1 (hS1PR1) membranes (Homo sapiens, UniProt P21453). Kind of experiment: Competition binding assay against [^3H]CS1P1 with recombinant hS1PR1 membranes. Conditions: displacement of 8 nM [^3H]CS1P1, recombinant hS1PR1 membranes.
For experiment [2], the system named is MS patients. To be noted: particularly deep gray matter structures; cited from earlier work.
Experiment [3] deals with S1PR1 (Rattus norvegicus, UniProt P48303). As to the kind of experiment: In vitro autoradiography of [^3H]CS1P1 in the rat brain and spinal cord. It is filed as binding. Conditions: 10 μM NIBR-0213. In short, it runs like this: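 Frozen 14 μm sections from adult SD rat brain and spinal cord, pre-incubated 5 min at RT in HBSS with 10 mM HEPES, 5 mM MgCl₂, 0.2% BSA, 0.1 mM EDTA, pH 7.4. Labelled with 0.5 nM radioligand, 1 h at RT with shaking. […] Washed 3 × 5 min, ice-cold water dip, air-dried overnight. Film exposure 15 days with tritium standards. Specific binding = total − nonspecific in randomly chosen ROIs.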
Sequence of S1PR1 (P48303 whole entry): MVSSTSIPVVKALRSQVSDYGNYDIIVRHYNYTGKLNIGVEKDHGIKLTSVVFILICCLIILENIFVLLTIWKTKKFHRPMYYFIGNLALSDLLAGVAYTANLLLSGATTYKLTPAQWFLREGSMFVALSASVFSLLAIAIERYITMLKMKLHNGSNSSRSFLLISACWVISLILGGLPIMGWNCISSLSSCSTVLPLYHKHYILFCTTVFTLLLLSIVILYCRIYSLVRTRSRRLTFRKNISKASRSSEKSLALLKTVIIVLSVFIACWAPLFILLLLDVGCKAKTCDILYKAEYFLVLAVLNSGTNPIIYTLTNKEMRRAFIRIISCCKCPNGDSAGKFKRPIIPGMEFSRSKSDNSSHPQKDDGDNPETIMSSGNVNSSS

Usually Ki stands for a measure of affinity in units of concentration, obtained from inhibition or displacement.

SMILES strings stand for the structures. “And” between values parts separate entries of the source, which are not always exact repeats. Identical values can stand only once.

Sequence of recombinant human S1PR1 (hS1PR1) membranes (P21453 whole entry): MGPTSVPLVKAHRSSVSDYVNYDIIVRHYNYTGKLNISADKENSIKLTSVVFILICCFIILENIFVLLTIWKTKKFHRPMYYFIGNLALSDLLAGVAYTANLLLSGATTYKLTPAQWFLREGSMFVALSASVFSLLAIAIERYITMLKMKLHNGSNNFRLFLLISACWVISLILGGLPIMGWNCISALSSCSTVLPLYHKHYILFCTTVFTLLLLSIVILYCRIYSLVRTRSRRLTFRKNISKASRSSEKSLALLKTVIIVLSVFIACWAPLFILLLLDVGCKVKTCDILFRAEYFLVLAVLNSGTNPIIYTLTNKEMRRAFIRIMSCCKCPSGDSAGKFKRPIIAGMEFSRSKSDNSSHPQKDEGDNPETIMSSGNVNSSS

Consider `CCCCCCCCCCCCC/C=C/[C@@H](O)[C@@H](N)COP(=O)(O)O` [S1P, Sphingosine-1-phosphate], for which the Ki in experiment [1] was < 10 nM and 5.7 nM.
With `CCCCCCCCc1ccc(CCC(N)(CO)CO)cc1` [fingolimod], the “effect on brain atrophy” value in experiment [2] is “reduced brain atrophy”.
For `Cc1cc([C@@H](C)Nc2cccc(-c3cc(C)c(C(=O)N[C@@H](C)C(=O)O)c(C)c3)c2)ccc1Cl` [NIBR-0213], the “blocking of [^3H]CS1P1 radioactivity” value in experiment [3] is reported as “can be blocked”.

The values above are taken from publication PMC8605766 (ACS chemical neuroscience, 2021).
